Screening data: PubChem BioAssay, several laboratories
Scp1 inh – Scp-1 phosphatase inhibitors, primary screen, biochemical, colorimetric, uHTS | AID 493091, 2011 | Carboxy-terminal domain RNA polymerase II polypeptide A small phosphatase 1 (Homo … | inhibition, % at 20 µM | Recombinant Scp1, phosphopeptide, malachite green phosphate absorbance | 340,000 tested, 0.88% active;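 active means inhibition above about 50% at 20 µM, limit read from the data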;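 further: plate controls were DMSO wells with enzyme for no effect and wells lacking enzyme for full effect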
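Material: truncated SCP-1 phosphatase (76-261aa) / Buffer or medium: 50 mM Tris acetate pH 5.5, 0.005% Tween-20, 10 mM MgCl2 / Compound dosing: one concentration, 20 µM, with 1.0% DMSO / Incubation: 45 min room-temperature reaction, 5 min colour, 30 min stabiliser / Detection: colorimetric free-phosphate detection, absorbance 630 nm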
DNMT1 inh – human DNMT1 methyltransferase inhibitors, primary screen, biochemical, molecular beacon, fluorescence, HinP1I cleavage, uHTS | DNA (cytosine-5)-methyltransferase 1 (Homo sapiens), P26358 | 360,000 tested, 0.83% active | AID 588458, 2011 | inhibition (reported as % activation of signal), % at 10 µM; in the data active means inhibition above about 50%
SUMO1 PPI mod – modulators of SUMO1 protein-protein interactions, primary screen, biochemical, uHTS. Small ubiquitin-related modifier 1 (Homo sapiens), P63165. SUMO1 binding to a labelled peptide, TR-FRET, 1 h. inhibition, % at 20 µM. 360,000 tested, 0.33% active; in the data active means inhibition above about 37%
Target sequence (P63165 whole entry, looked up): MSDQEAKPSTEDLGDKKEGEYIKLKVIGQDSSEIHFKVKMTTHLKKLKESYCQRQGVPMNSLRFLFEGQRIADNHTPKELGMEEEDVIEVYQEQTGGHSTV
LMPTP inh – LMPTP phosphatase inhibitors, primary screen, biochemical, fluorescence intensity, uHTS | Low molecular weight phosphotyrosine protein phosphatase (Homo sapiens), P24666 | recombinant LMPTP-A, OMFP fluorogenic substrate | inhibition, % at 20 µM | 360,000 tested, 0.22% active | AID 651560, 2012;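 active means compounds that cut the enzyme signal by at least half of the control window in the single-dose screen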;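 further: plate controls were DMSO wells with enzyme plus substrate for no effect and substrate without enzyme for full effect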
Target sequence (P24666 whole entry, looked up): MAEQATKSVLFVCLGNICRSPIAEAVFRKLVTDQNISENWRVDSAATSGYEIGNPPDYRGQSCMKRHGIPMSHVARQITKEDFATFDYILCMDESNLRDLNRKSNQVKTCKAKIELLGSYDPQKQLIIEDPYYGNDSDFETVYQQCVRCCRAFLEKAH
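Test system – LMPTP-A enzyme · Amount – LMPTP-A at 0.625 nM final in the reaction · Buffer or medium – Bis-Tris pH 6.0, DTT, detergent · Reagent – OMFP 400 µM · Doses – single 20 µM dose · Schedule – reaction 50 min, room temperature, dark · Detection – fluorescence intensity of OMFP turnover product · Evaluation – percent inhibition versus substrate-only and uninhibited controls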
STEP block – STEP phosphatase inhibitors, primary screen, biochemical, fluorescence intensity, uHTS. Tyrosine-protein phosphatase non-receptor type 5 (Homo sapiens), P54829. recombinant STEP, OMFP fluorogenic substrate. inhibition, % at 20 µM. 360,000 tested, 0.25% active. AID 588621, 2011;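 active means inhibition at 20 µM, scaled per plate between control wells, above about 37%, limit read from the data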;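 further: 0% = DMSO with enzyme and substrate and 100% = substrate only without enzyme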
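Assay system: isolated STEP enzyme / Timing: 20 min at room temperature, dark / Doses: 20 µM, 1% DMSO / Technique: fluorescence intensity, excitation 480 nm, emission 540 nm / Reagent: fluorogenic phosphatase substrate OMFP at 25 µM final / Measure: percent inhibition scaled to no-enzyme and uninhibited-enzyme controls, plate-pattern corrected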
CASP6 VEID inh – human caspase-6 inhibitors, primary screen, biochemical, VEID-R110 fluorescence, single point, set 2 | inhibition, % at 12.5 µM | P55212 | 350,000 tested, 0.53% active | purified caspase-6, Z-VEID-R110 cleavage fluorescence;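 active means mean inhibition across replicates at least about 35%, with every replicate also reaching that limit, limit read from the data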;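 further: 0% = median of neutral control wells and 100% = no fluorescence left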
Target sequence (P55212 24-179 limits assumed): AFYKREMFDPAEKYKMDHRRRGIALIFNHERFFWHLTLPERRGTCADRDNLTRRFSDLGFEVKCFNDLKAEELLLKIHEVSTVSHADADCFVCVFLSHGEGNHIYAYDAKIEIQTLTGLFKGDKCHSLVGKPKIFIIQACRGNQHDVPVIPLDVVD
Target sequence (P55212 194-293 limits assumed): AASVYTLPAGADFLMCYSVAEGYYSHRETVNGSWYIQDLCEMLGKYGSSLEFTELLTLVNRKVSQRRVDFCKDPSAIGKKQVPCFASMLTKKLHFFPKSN
Active calls of the source: *; . = not tested or not shown. Sampled rows, rich in hits. Any-hit rate of the full collection: about 1.7%.

SMILES	Scp1 inh	DNMT1 inh	SUMO1 PPI mod	LMPTP inh	STEP block	CASP6 VEID inh
Cc1ccc(NC2c3ncccc3C(=O)N2Cc2ccc(F)cc2)cc1 (stereo unspecified)	-4	1	1	1	1	11
CC(C)CCNC(=O)NC(=O)COC(=O)c1cc(S(=O)(=O)N2CCOCC2)ccc1N1CCCCC1	14	-2	45*	0	4	.
Cc1cccc(NC(=O)CNC(=O)Cn2ncc(Cl)c(Cl)c2=O)c1C	93*	83*	11	12	8	.
CN1C(=O)c2cc(NC(=O)C3CC3)ccc2OC[C@@H]2O[C@H](CC(=O)O)CC[C@H]21	.	.	.	.	.	-3
Cc1ccc(NC(=O)Cn2nnc(C(=O)NCCc3ccccc3)c2N)c(C)c1	18	53*	3	41	-2	.
NS(=O)(=O)c1ccc(NC2=CC(=O)C(=O)c3ccccc32)cc1	-5	36	4	8	20	68*
COc1ccc(-c2csc(NC(=O)C3CCN(c4ncnc5sc(C)c(C)c45)CC3)n2)cc1OC	8	-8	10	4	-2	2
O=C(NCC1CC1)[C@H]1[C@H](CO)[C@H]2Cn3c(ccc(-c4ccccc4)c3=O)[C@@H]1N2CC1CC1	.	.	.	.	.	2
COc1cc(OC)nc(C(NC(=O)C2CCN(Cc3ccc(Oc4ccccc4)cc3)CC2)c2ccccc2C)n1 (stereo unspecified)	.	-5	-1	1	3	-2
CN(C)CCNC(=O)c1cccc2nc3c(ccc4ccccc43)nc12	0	61*	-47	-1	6	-27
O=c1c(Br)ccc(Br)cc1Br	-10	59*	25	1	74*	26
O=C(COC(=O)c1ccc([N+](=O)[O-])s1)NC(=O)NCc1ccccc1	-1	-4	26	-1	-1	44*
O=C(O)c1ccc(NC2=C/C(=N/S(=O)(=O)c3cccs3)c3ccccc3C2=O)cc1	.	97*	65*	9	5	100*
O=C(C1CCOCC1)N1CC(=O)N2[C@H](CO)[C@@H](c3ccc(C4=CCCC4)cc3)[C@H]2C1	.	.	.	.	.	-2
COc1cc(/C=C2\C(=O)N(c3ccc(S(N)(=O)=O)cc3)N=C2C)ccc1OC(=O)c1ccco1	25	16	45*	35	27	34
CC(OC(=O)c1cc(O)c2ccccc2c1O)C(=O)Nc1ccc(C(N)=O)cc1 (stereo unspecified)	1	-22	-3	1	2	83*
O=C(NCCc1ccccc1)c1cccc(Br)c1	-2	1	0	-2	0	-1
O=S(=O)(NCCO)c1ccc2c(c1)Cc1cc(S(=O)(=O)NCCO)ccc1-2	-12	-3	-11	-1	-2	-5
COc1cc(/C=C2\CC/C(=C\c3cc(OC)c(O)c(OC)c3)C2=O)cc(OC)c1O	-2	-18	15	5	-2	49*
CNC(=O)c1ccc(NC(=O)/C=C/c2cccc(F)c2)cc1	2	2	-5	0	-1	0
Cc1ccc(C)c(-n2sc3ccc(F)cc3c2=O)c1	70*	2	2	0	0	1
O=c1c2c3nc4ccccc4nc3n(Cc3ccccc3)c2ncn1Cc1ccco1	6	39	-2	62*	2	.
CCNc1nc(NCC)nc(NC(N)=S)n1	-1	4	0	0	-1	-1
O=C(O)CC(c1cccc(C(F)(F)F)c1)N1CCS(=O)(=O)CC1 (stereo unspecified)	-2	2	-2	0	-4	-3
Cc1ccc(-n2nc3c(=O)n(CCCC(=O)NCCc4ccccc4)nc(C)c3c2C)cc1	-5	3	5	-2	-2	-3
SMILES	Scp1 inh	DNMT1 inh	SUMO1 PPI mod	LMPTP inh	STEP block	CASP6 VEID inh
O=C(O)c1nccnc1C(=O)N1CCN(c2ccccc2)CC1	6	3	1	-1	-1	2
Cc1ccc2cc(N)ccc2n1	-11	-12	-5	0	3	61*
O=C(NC1CC2CCC(C1)N2Cc1ccccc1)c1ccccc1Br (stereo unspecified)	-4	0	1	-2	1	39*
O=C(O)CN1C(=O)/C(=C\c2cc(Br)ccc2OCc2ccc([N+](=O)[O-])cc2)SC1=S	50	56*	25	26	24	55*
CC(=O)c1ccc(NC(=O)CSc2ccc(-c3ccco3)nn2)cc1	19	4	20	15	0	4
Cc1ccc(NC(=O)CN2C(=O)S/C(=C\c3ccc(-c4cccc(C(=O)O)c4C)o3)C2=O)cc1C	92*	53*	11	82*	68*	.
CCOC(=O)c1c(NC(=O)C2=C(C)NC(=S)NC2c2ccccc2C(F)(F)F)sc(C)c1C (stereo unspecified)	-7	-5	-1	2	2	.
COc1cc(C(=O)OCC(=O)N2CCCC2=O)cc(OC)c1C	23	47	1	1	-1	37*
O=c1c2ccccc2nc2n1CC/C2=C/N1CCN(c2cccc(C(F)(F)F)c2)CC1	-4	-2	9	0	-1	.
COc1ccc(-n2sc3ccc(F)cc3c2=O)cc1	81*	-4	4	-1	-3	0
O=C1c2cccc3cccc(c23)C(=O)C1(O)O	-10	3	-26	57*	6	17
CN1CCN(C(CNC(=O)C(=O)NC2CCCCC2)c2ccc(F)cc2)CC1 (stereo unspecified)	-3	2	2	-1	-2	6
CC(=O)c1ccc(NC(=O)CC2Nc3cccc4cccc(c34)NC2=O)cc1 (stereo unspecified)	-8	-37	20	5	0	9
CC(C)C(=O)Nc1ccc(C(=O)NNC(=S)NC(=O)c2ccccc2[N+](=O)[O-])cc1	-7	-2	-10	-2	0	-1
C[C@@H]1CCCCO[C@@H](CN(C)C(=O)Nc2ccc3c(c2)OCO3)[C@@H](C)CN([C@@H](C)CO)C(=O)c2cc(NC(=O)Nc3cccc4ccccc34)ccc2O1	.	.	.	.	.	0
O=C(Nc1ccc(Nc2ccncc2)cc1)c1ccc(Nc2ccnc3ccc([N+](=O)[O-])cc23)cc1[N+](=O)[O-]	-7	23	45*	89*	2	3
CC1Sc2ccc(C#N)cc2N(Cc2cccc(C(F)(F)F)c2)C1=O (stereo unspecified)	.	10	2	1	0	0
Oc1cccc(/C=N/NC(=S)Nc2cccnc2)c1O	-5	-8	-2	3	-4	.
CCN(CC)c1ccc2c(-c3ccc(S(=O)(=O)O)cc3S(=O)(=O)[O-])c3ccc(=[N+](CC)CC)cc-3oc2c1	77*	14	14	15	16	-40
